Screening results as filed in PubChem BioAssay.
Rows were chosen to be rich in hits. Some 1.8% of all compounds tested hit in one or more screens of this group.
ARNT TACC3 PPI: disruptors of human ARNT/TACC3 interaction. inhibition, % at 9.99 µM. hit rate 0.66% among 390,000. AlphaScreen His-ARNT PAS-B/GST-TACC3 binding, luminescence; TACC3 fragment carries E629A point mutation;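 active means mean inhibition of replicates at least 50% and at least half of replicates each reaching 50%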;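 further: 0% = complete ARNT plus TACC3 wells and 100% = ARNT alone without TACC3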
SIAE inh: inhibitors of human sialic acid acetylesterase SIAE | SIAE FP-Rh probe binding, fluorescence polarization | inhibition, % at 9.66 µM | hit rate 0.69% among 370,000 | AID 1053197;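 active means inhibition above a cutoff: mean of compounds within the control limits plus 3 SD of those, cut at about 17% in these data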;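 further: 0% = plate median of compound wells and 100% = probe without SIAE protein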
TCR-CD3 inh: blocks the human TCR-CD3 interaction; inhibition, % at 9.4 µM; hit rate 0.37% among 360,000; TAMRA-labeled TCR probe fluorescence, biochemical; AID 651800;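 further: recombinant mutant TCR 2C K166C tagged with TAMRA read by polarization; 0% = receptor in buffer alone and 100% = receptor with positive control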
HTRA1 inh: HTRA1 (human) protease inhibition | Q92743 | recombinant HTRA1, FP-rhodamine activity-based probe, fluorescence polarization | inhibition, % at 5.96 µM | hit rate 0.5% among 340,000 | AID 504803; in the data active means inhibition above about 36%;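 further: 0% = enzyme with DMSO and 100% = wells lacking enzyme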
Target sequence (Q92743 whole entry, looked up): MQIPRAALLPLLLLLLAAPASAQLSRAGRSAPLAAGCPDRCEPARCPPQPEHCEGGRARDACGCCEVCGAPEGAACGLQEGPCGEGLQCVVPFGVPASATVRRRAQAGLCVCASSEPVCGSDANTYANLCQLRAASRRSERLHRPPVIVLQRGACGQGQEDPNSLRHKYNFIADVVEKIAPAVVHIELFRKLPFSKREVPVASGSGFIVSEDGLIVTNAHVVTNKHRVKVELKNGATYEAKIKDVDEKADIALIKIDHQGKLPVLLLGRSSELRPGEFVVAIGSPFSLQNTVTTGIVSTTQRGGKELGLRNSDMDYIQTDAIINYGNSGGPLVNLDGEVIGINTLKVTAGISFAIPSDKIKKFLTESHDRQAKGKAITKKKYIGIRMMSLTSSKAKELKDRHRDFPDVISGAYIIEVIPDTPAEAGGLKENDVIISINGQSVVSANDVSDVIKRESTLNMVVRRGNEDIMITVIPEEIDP
mABHD4 FP: ABHD4 (mouse) inhibition, primary FP screen; hit rate 0.54% among 370,000; Q8VD66; inhibition, % at 8.92 µM; purified mABHD4, FP-Rh probe fluorescence polarization;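 active means inhibition exceeding the mean over every tested compound plus 3 SD, cut at about 30% in these data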;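 further: 0% = plate median of compound wells and 100% = S159A mutant with DMSO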
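system = mouse ABHD4 enzyme, wild type | medium = HEPES pH 7.0, NaCl, Pluronic buffer | also added = FP-Rh probe | incubation = Enzyme–compound pre-incubation 45 min, then probe 60 min, both 25 °C | technique = fluorescence polarization, excitation 525 nm, emission 598 nm, BODIPY TMR filters | controls = S159A mutant high control, sample median low control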
BSA TAMRA ctr: interferes with TAMRA-BSA probe, flagging TCR-CD3 hits; AID 652035; hit rate 10% among 1,200; shares compounds with TCR-CD3 inh; TAMRA-labeled BSA probe fluorescence counterscreen; inhibition, % at 9.4 µM; in the data active means inhibition above about 23%;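 further: 0% = buffer low control and 100% = reference high control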
TCR-CD3 inh conf: confirmation of human TCR-CD3 interaction inhibitors | shares compounds with TCR-CD3 inh | TAMRA-labeled TCR probe fluorescence binding assay | inhibition, % at 9.4 µM | hit rate 48% among 1,200
* hit, by the source's call; · = not tested or not shown; ! = a repeat was not active. Unless noted, no stated cut-off is given here; in the data, active means inhibition above about 19%; inactive means the rest.

SMILES | ARNT TACC3 PPI | SIAE inh | TCR-CD3 inh | HTRA1 inh | mABHD4 FP | BSA TAMRA ctr | TCR-CD3 inh conf
CC1=NN(C(=O)c2ccccc2Cl)C(O)(c2ccccc2)C1 (configuration not stated) | -3 | 3 | 21* | 3 | -7 | -17 | 5
Nc1c(/C=C2/C=CC(=O)C(O)=C2)c(=O)nc2sc(CC(=O)N3CCCCC3)nn12 | -1 | 1 | 26* | 14 | 5 | -19 | 42*
O=C1NN=COc2ccccc21 | 3 | -4 | 21* | 6 | -3 | -12 | 11
CC(C)NC(=O)c1sc(=S)n2c1[nH]c(=O)c1ccc(C(=O)NCCc3ccc(Cl)cc3)cc12 | 18 | 6 | -2 | 7 | 10 | · | ·
CCc1cc(Cl)c(OC)c(C(=O)NC[C@@H]2CCCN2CC)c1O | 0 | 4 | 29*! | -3 | 9 | 0 | 1
Cc1c(C(=O)OCC(=O)Nc2cccc(S(N)(=O)=O)c2)oc2c1ccc1ccccc12 | -3 | -23 | 25* | -42 | -36 | 3 | 5
COCC(=O)N1[C@H](CO)[C@@H]2c3ccccc3N(C(=O)Nc3cc(F)ccc3F)C[C@@H]21 | -1 | · | · | · | · | · | ·
COc1ccc(Cl)cc1C(=O)NNC(=O)COC(=O)c1ccc(Br)o1 | · | -2 | 20* | 5 | 0 | 8 | 15
Cc1cccc(-n2c(O)c(/C=N/NC(=O)c3ccccc3Cl)c3ccccc3c2=O)n1 | · | 5 | 28* | 24 | 0 | -3 | 37*
COC(=O)Nc1ccc(S(=O)(=O)NNC(=O)c2c(O)c3ccccc3[nH]c2=O)cc1 | -5 | -2 | 24* | -2 | -2 | -5 | 26*
Cc1ccc(O)c(C=Nc2cc(C)ccc2O)c1 | 12 | · | · | 21 | · | · | ·
COc1cc2cc3c(N)c(C(=O)Nc4sc(C)c(C)c4C#N)sc3nc2cc1OC | 27 | -34 | 24* | 12 | -10 | -14 | 3
C[C@@H]1CN([C@@H](C)CO)C(=O)c2cc(/C=C/c3ccccc3)cnc2O[C@H]1CN(C)C(=O)c1cnccn1 | -4 | · | · | · | · | · | ·
C=C(C)c1cccc(C(C)(C)NC(=O)NNC(=O)c2ccccc2O)c1 | 2 | 2 | 31* | 20 | 9 | -17 | 15
O=C(CN1CCOCC1)N[C@H]1CC[C@H](CCNC(=O)C2CCC2)O[C@@H]1CO | 0 | · | · | · | · | · | ·
CN1C(=O)c2cc(NC(=O)c3cc(F)cc(F)c3)ccc2OC[C@H]2O[C@H](CC(=O)O)CC[C@H]21 | -5 | · | · | · | · | · | ·
Cc1ccc(S(=O)(=O)N2CCC(C(=O)NNC(=O)c3ccccc3O)CC2)cc1C | 0 | 1 | 41* | 16 | 1 | 3 | 32*
Cc1noc(C)c1S(=O)(=O)N(C)C[C@H]1OCCCC[C@@H](C)Oc2ccc(NS(=O)(=O)c3cccs3)cc2C(=O)N([C@@H](C)CO)C[C@H]1C | -2 | · | · | · | · | · | ·
CCOc1ccccc1NC(=O)C(OC(=O)c1ccc(NC(=O)CC#N)cc1)c1ccccc1 (configuration not stated) | -3 | -87 | 20* | -102 | -48 | -3 | 4
Cc1c(C(=O)N2CCC(C)CC2)oc2ccc3c(c12)C(O)CC1(CCCCC1)O3 (configuration not stated) | -1 | -13 | 21* | -23 | 11 | 2 | 5
CC(=O)c1ccc(NC(=O)CN2C(=O)/C(=C/C(C)=C/c3ccccc3)SC2=S)cc1 | -1 | -146 | 24* | -31 | -54 | 17 | 49*
Cc1cccc(C)c1NC(=O)CNC(=O)c1c(C)nn(-c2ccccc2)c1Cl | 1 | 1 | -4 | 1 | -2 | · | ·
C[C@H]1CN([C@@H](C)CO)C(=O)c2cccc(NS(=O)(=O)c3ccc(Cl)cc3)c2O[C@H]1CN(C)CC1CC1 | -2 | · | · | · | · | · | ·
O=C(Nc1ccc(-n2cnnn2)cc1)C1CCCCC1 | -1 | 2 | 4 | -3 | -1 | · | ·
Cc1noc(C)c1NC(=O)N(C)C[C@@H]1Oc2ccc(NS(=O)(=O)c3ccc(Cl)cc3)cc2CC(=O)N([C@H](C)CO)C[C@H]1C | -2 | · | · | · | · | · | ·
SMILES | ARNT TACC3 PPI | SIAE inh | TCR-CD3 inh | HTRA1 inh | mABHD4 FP | BSA TAMRA ctr | TCR-CD3 inh conf
O=C(Cc1ccccn1)N[C@@H]1CC[C@@H](CC(=O)N2CCCCC2)O[C@H]1CO | -1 | · | · | · | · | · | ·
CCc1noc(C)c1C(=O)N1CCCSC1=Nc1ccccc1 | 1 | -5 | 1 | 1 | 0 | · | ·
CC(C)NC(=O)NNC(=O)c1nn(-c2ccc(F)cc2)ccc1=O | -1 | -2 | 20* | 8 | 0 | 0 | 15
NC(=O)c1nsc(C(=O)N(CC(=O)NCc2ccccc2)c2ccc(F)cc2)c1N | -4 | 0 | 36* | -3 | 1 | 3 | 5
CCn1c(CSc2nc3ccccc3[nH]2)nc2cc(C(=O)O)ccc21 | 25 | 14 | 34* | 26 | 19 | 57* | 42*
C[C@@H]1CCCCO[C@@H](CN(C)S(=O)(=O)c2cccs2)[C@H](C)CN([C@@H](C)CO)C(=O)c2cc(NC(=O)C3CCCCC3)ccc2O1 | -4 | · | · | · | · | · | ·
Cc1cccc(NC(=S)N/N=C/c2cccc(O)c2)c1C | 2 | 6 | -4 | -1 | -9 | · | ·
COc1ccccc1C(=O)NNC(=S)NC(=O)c1cc(OC)c(OC)c(OC)c1 | -1 | 1 | 19* | 0 | 2 | -7 | 9
Oc1ccc(Cc2ccccc2)c2cccnc12 | · | 10 | 1 | · | 19 | · | ·
COc1ccc(NC(=O)c2ccccc2NS(=O)(=O)c2ccc(C)cc2)c([N+](=O)[O-])c1 | · | 0 | -9 | -9 | 1 | · | ·
NS(=O)(=O)c1ccc(N=Nc2c[nH]c(=O)c(O)c2)cc1 | 52* | 4 | 26* | 17 | 14 | 14 | 36*
Nc1c(N(Cc2ccccc2)C(=O)COc2ccc(F)cc2Cl)c(=O)[nH]c(=O)n1Cc1ccccc1 | 0 | -4 | 21* | 12 | -6 | -9 | 21*
CN(CCO)c1nc(N)c2c(N)nc3c(c2c1C#N)CC(=O)N3Cc1cccs1 | 1 | 1 | 21* | 13 | 21 | -6 | 3
